“Also recorded” adds a separate entry of the source.
Legend:
[1] = system: E. coli ATCC 25 922; test: Field-emission SEM of nanonet morphology; format: cell-based; conditions: 40 µM peptide (100 µM E-E13 ASYM), 2 h, MHB, 37 °C
How it was run: (§1)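 Mid‑log bacteria were diluted in MHB to OD600 0.07, then given test peptide and shaken at 120 rpm. They were pelleted at 6000 g for 6 min, PBS‑washed three times, and fixed overnight at 4 °C in 2.5% glutaraldehyde. Cells were adhered to poly‑L‑lysine coverslips, post‑fixed with 1% OsO4 for 30 min, ethanol‑dehydrated and gold‑coated. Imaging was at 15 000×, with ≥3 fields per sample. Coverage and extensiveness were scored high/moderate/low.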

[2] = BODIPY-Cadaverine; format: binding, E. coli O111:B4 (LPS), S. aureus (LTA); conditions: LPS/LTA-BC complexes in 1× PBS pH 7.4, 37 °C, 30 minutes
How it was run: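 LPS (E. coli O111:B4) or LTA (S. aureus) at 50 µg mL−1 was premixed with 5 µM BODIPY‑cadaverine in 1× PBS pH 7.4 for 30 min at room temperature in the dark. The premix was added 1:1 to two‑fold serial peptide dilutions in PBS, with polymyxin B as control, and shaken at 120 rpm. Fluorescence was read at ex 580/em 620 nm. Occupancy factor and % BC displaced came from sample fluorescence scaled between highest and lowest signals.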

[3] = system: S. aureus ATCC 29 737; test: Field-emission SEM of nanonet morphology; format: cell-based; conditions: 40 µM peptide (100 µM E-E13 ASYM), 2 h, MHB, 37 °C
How it was run: as §1

[4] = K114 fluorescence fibrillation assay with LPS or LTA; format: physicochemical, E. coli O111:B4 (LPS), S. aureus (LTA); conditions: 20 µM peptide, 37 °C
How it was run: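 A 10 mM DMSO stock of K114 was diluted to 250 µM in water and mixed at once with test peptide plus LPS (E. coli O111:B4) or LTA (S. aureus), with shaking at 120 rpm. K114 fluorescence (ex 360/em 550 nm) was read at 0.5, 1 and 2 h. Results were given as % increase in signal, with a non‑fibrillating control peptide as baseline. Three repeats, mean ± SE.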

[5] = K114 fluorescence fibrillation assay in PBS alone; format: physicochemical; conditions: 20 µM peptide, 1× PBS pH 7.4, 37 °C, 30 minutes
How it was run: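 K114 was dissolved in DMSO at 10 mM and diluted to 250 µM in water. It was mixed at once with test peptide in 1× PBS pH 7.4 without LPS or LTA and shaken at 120 rpm. Fluorescence was read at ex 360/em 550 nm at 0.5, 1.0 and 2.0 h. Fibrillation was judged by signal above a non‑fibrillating control peptide.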

Fibrillation (K114 fluorescence signal) in response to LPS ([4]; 5 µg mL−1 LPS)	Fibrillation (K114 fluorescence signal) upon LTA binding ([4]; 5 µg mL−1 LTA)	Sequence	Nanonet morphology (surface coverage, extensiveness) on E. coli [1]	Binding to bacterial PAMPs (BC displaced from LPS or LTA) [2]	Nanonet morphology (surface coverage, extensiveness) on S. aureus [3]	Fibrillation (K114 fluorescence) in PBS alone [5]
–	–	EVRIKLTAKIEVR [E‐E13 ^ASYM]	minimal membrane contact and low surface coverage	significantly reduced binding to bacterial PAMPs	minimal membrane contact and low surface coverage	–
–	–	KFRFKLTAKFRFK [diF‐F13]	tighter interweaving of nanofibers on the surface of E. coli	–	formed nanonets similar to F‐F15 and BTT1‐3A	–
lower fibrillation in response to LPS	higher in fibrillation upon LTA binding	KFRVKLTAKVRFK [F‐F13]	loosely trap E. coli with moderate surface coverage	–	slightly increased surface coverage on S. aureus but with less extensive nanonets	–
–	–	KLKLKLTAKLKLK [btt1‐3A13]	less extensive nanonets with low surface coverage	–	random aggregated structures	–
–	–	LKFRFKLTAKFRFKL [diF‐F15]	–	–	–	spontaneously fibrillated in PBS; also recorded: significantly increased the K114 fluorescence signal, even in PBS alone
–	–	LKFRVKLTAKVRFKL [F‐F15]	extensive nanonets with moderate surface coverage	–	extensive nanonets with moderate surface coverage	–

— PMC12410913 (Small (Weinheim an Der Bergstrasse, Germany), 2025)
